Data reported in ChEMBL document CHEMBL4033667, “Design, synthesis, and identification of a novel napthalamide-isoselenocyanate compound NISC-6 as a dual Topoisomerase-IIα and Akt pathway inhibitor, and evaluation of its anti-melanoma activity” (Eur J Med Chem, 2017).
pIC50: −log10 of the molar value. Active and inactive are the calls of the source. The calls are words filed in the database; no cut-off is given here.

Tests used:
UACC-903 [1] = assay: Antiproliferative activity against human UACC-903 cells harboring BRAF V600E mutant after 24 hrs by MTT assay; type: functional, cell-based; conditions: UACC-903, 24 h
Summary of the method: (§1)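 MTT viability in melanoma lines grown in DMEM with 10% FBS and pen/strep at 37 °C, 5% CO2. 3000 cells/well, settled overnight, then exposed to compound (0 to 50 µM) in triplicate for 24, 48 or 72 h. MTT (5.0 mg/mL solution) added 3 h before termination. IC50 from non-linear regression (variable slope), mean ± SD.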

UACC-903 [2] = assay: Antiproliferative activity against human UACC-903 cells harboring BRAF V600E mutant after 48 hrs by MTT assay; type: functional, cell-based; conditions: UACC-903, 48 h; summary of the method: as §1
UACC-903 [3] = assay: Antiproliferative activity against human UACC-903 cells harboring BRAF V600E mutant after 72 hrs by MTT assay; type: functional, cell-based; conditions: UACC-903, 72 h; summary of the method: as §1
[4] = Antiproliferative activity against human 1205 Lu cells harboring BRAF V600E mutant after 24 hrs by MTT assay; type: functional, cell-based; summary of the method: as §1
[5] = Antiproliferative activity against human 1205 Lu cells harboring BRAF V600E mutant after 48 hrs by MTT assay; type: functional, cell-based; summary of the method: as §1
[6] = Antiproliferative activity against human 1205 Lu cells harboring BRAF V600E mutant after 72 hrs by MTT assay; type: functional, cell-based; summary of the method: as §1
[7] = Antiproliferative activity against human A375M cells harboring BRAF V600E mutant after 24 hrs by MTT assay; type: functional, cell-based; summary of the method: as §1
[8] = Antiproliferative activity against human A375M cells harboring BRAF V600E mutant after 48 hrs by MTT assay; type: functional, cell-based; summary of the method: as §1
[9] = Antiproliferative activity against human A375M cells harboring BRAF V600E mutant after 72 hrs by MTT assay; type: functional, cell-based; summary of the method: as §1
CHL-1 [10] = assay: Antiproliferative activity against human CHL-1 cells harboring wild type BRAF after 24 hrs by MTT assay; type: functional, cell-based; conditions: CHL-1, 24 h; summary of the method: as §1
CHL-1 [11] = assay: Antiproliferative activity against human CHL-1 cells harboring wild type BRAF after 48 hrs by MTT assay; type: functional, cell-based; conditions: CHL-1, 48 h; summary of the method: as §1
CHL-1 [12] = assay: Antiproliferative activity against human CHL-1 cells harboring wild type BRAF after 72 hrs by MTT assay; type: functional, cell-based; conditions: CHL-1, 72 h; summary of the method: as §1
[13] = target: DNA topoisomerase 2-alpha (Homo sapiens) (UniProt P11388); assay: Inhibition of human DNA topoisomerase 2alpha assessed as decrease in relaxation of supercoiled pBR322 DNA at 0.5 to 5 uM after 1 hr by ethidium bromide staining-based agarose gel electrophoresis
Summary of the method: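 Kit-based relaxation assay: supercoiled plasmid DNA with 4 units of human Topo-IIα in assay buffer plus test agent or DMSO at 37 °C (1 h in legend, 30 min in methods). Stopped with 10% SDS, then proteinase K 15 min at 37 °C. Run on 1% agarose 1-2 h, ethidium bromide 2 h, destain 15 min in TAE, UV imaging.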

DNA topoisomerase 2-alpha (Homo sapiens), sequence (P11388 whole entry): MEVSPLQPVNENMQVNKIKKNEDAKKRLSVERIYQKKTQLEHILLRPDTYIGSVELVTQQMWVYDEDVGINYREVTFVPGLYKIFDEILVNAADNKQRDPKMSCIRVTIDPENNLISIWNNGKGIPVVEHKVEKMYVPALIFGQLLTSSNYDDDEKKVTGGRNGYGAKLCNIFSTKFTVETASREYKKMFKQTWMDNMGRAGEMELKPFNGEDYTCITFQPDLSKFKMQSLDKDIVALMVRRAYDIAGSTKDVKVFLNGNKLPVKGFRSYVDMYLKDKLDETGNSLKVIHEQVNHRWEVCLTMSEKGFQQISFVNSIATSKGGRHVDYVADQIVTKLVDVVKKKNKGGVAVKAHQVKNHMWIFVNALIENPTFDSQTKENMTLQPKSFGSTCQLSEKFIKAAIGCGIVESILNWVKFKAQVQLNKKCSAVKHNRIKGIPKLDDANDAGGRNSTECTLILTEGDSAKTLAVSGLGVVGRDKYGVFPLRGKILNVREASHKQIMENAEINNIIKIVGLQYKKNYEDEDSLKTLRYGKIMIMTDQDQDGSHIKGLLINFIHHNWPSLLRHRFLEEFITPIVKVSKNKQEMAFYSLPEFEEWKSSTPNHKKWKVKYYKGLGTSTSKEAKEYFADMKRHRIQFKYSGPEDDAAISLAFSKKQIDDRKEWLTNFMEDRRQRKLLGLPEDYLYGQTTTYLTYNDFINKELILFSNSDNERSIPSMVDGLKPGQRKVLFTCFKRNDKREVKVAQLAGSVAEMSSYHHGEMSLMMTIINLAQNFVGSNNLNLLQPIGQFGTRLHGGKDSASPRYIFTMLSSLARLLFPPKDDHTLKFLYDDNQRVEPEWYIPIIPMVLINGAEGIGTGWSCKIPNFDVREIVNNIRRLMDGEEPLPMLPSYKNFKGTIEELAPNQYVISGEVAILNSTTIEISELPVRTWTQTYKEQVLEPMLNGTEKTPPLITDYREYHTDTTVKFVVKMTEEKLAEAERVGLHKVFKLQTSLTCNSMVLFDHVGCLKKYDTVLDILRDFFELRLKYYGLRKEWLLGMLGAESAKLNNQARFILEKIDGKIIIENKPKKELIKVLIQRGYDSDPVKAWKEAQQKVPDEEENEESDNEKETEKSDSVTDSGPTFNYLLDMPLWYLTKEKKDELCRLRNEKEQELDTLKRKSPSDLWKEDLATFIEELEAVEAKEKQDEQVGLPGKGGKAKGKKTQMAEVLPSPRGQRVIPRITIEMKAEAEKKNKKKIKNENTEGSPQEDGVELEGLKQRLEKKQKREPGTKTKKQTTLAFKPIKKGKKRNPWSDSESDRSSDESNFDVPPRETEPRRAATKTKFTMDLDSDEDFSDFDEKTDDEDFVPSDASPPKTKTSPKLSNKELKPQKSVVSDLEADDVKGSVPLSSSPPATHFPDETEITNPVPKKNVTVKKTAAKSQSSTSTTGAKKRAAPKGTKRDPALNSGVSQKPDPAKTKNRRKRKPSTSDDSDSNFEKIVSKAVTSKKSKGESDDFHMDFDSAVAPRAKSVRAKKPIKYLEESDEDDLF

inhibition [13] | SMILES | pIC50 (UACC-903 [1]) | pIC50 (UACC-903 [2]) | pIC50 (UACC-903 [3]) | pIC50 [4] | pIC50 [5] | pIC50 [6] | pIC50 [7] | pIC50 [8] | pIC50 [9] | pIC50 (CHL-1 [10]) | pIC50 (CHL-1 [11]) | pIC50 (CHL-1 [12])
– | N=C(N)[Se]CCN1C(=O)c2cccc3cccc(c23)C1=O | 4.33 | 4.89 | 4.92 | 4.33 | 4.94 | 5.09 | < 4.30 | 4.75 | 4.54 | 4.75 | 5.28 | 5.29
Active | COc1cc([C@@H]2c3cc4c(cc3[C@@H](O[C@@H]3O[C@@H]5CO[C@@H](C)O[C@H]5[C@H](O)[C@H]3O)[C@H]3COC(=O)[C@H]23)OCO4)cc(OC)c1O | – | – | – | – | – | – | – | – | – | – | – | –
